Results as given in ChEMBL document CHEMBL3627680, “An unprecedented dual antagonist and agonist of human Transglutaminase 2” (Bioorg Med Chem Lett, 2015).
Where a chain is given by its changes, count along the chain named. Activity calls are given as the source filed them. No cut-off for these calls is given here.

Experiments:
[1] = target: T1, Protein-glutamine gamma-glutamyltransferase (Homo sapiens, UniProt P21980); experiment: Non-competitive inhibition of recombinant human TG2 V224 mutant deamidation activity using Cbz-Gln-Gly as substrate preincubated for 30 mins followed by substrate addition by GDH-coupled assay in presence of 5 mM Ca2+
Summary of the method: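 V224 TG2 (0.5 μM) deamidation by GDH-coupled assay at 5 mM Ca2+. Rates measured across substrate concentrations at several inhibitor levels. Mode and Ki derived by Michaelis-Menten and Lineweaver-Burk analysis.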

[2] = tested on: Protein-glutamine gamma-glutamyltransferase (Homo sapiens), P21980 [UNDEFINED MUTATION]; experiment: Effect on open state of recombinant human TG2 V224 mutant at 500 uM after 1 hr by native PAGE analysis in presence of 1 mM MgCl2
[3] = tested on: Protein-glutamine gamma-glutamyltransferase (Homo sapiens), P21980 [UNDEFINED MUTATION]; experiment: Effect on closed state of recombinant human TG2 V224 mutant at 500 uM after 1 hr by native PAGE analysis in presence of 1 mM MgCl2
[4] = target: T1, Protein-glutamine gamma-glutamyltransferase; experiment: Competitive inhibition of recombinant human TG2 V224 mutant deamidation activity using Cbz-Gln-Gly as substrate preincubated for 30 mins followed by substrate addition by Lineweaver-Burk plot analysis in presence of 5 mM Ca2+
Summary of the method: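 Deamidation of Cbz-Gln-Gly by the V224 allele of human TG2 (0.5 μM) was read by a GDH-coupled assay at 5 mM Ca2+. Michaelis-Menten data were collected at several inhibitor levels, and Ki was derived from Lineweaver-Burk analysis.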

[5] = tested on: Protein-glutamine gamma-glutamyltransferase (Homo sapiens), P21980 [UNDEFINED MUTATION]; experiment: Activation of recombinant human TG2 V224 mutant deamidation activity using Cbz-Gln-Gly as substrate at 25 uM preincubated for 30 mins followed by substrate addition by GDH-coupled assay in presence of 0.6 mM Ca2+
[6] = tested on: Protein-glutamine gamma-glutamyltransferase (Homo sapiens), P21980 [UNDEFINED MUTATION]; experiment: Activation of recombinant human TG2 V224 mutant deamidation activity using Cbz-Gln-Gly as substrate at 15 uM preincubated for 30 mins followed by substrate addition by GDH-coupled assay in presence of 0.6 mM Ca2+
[7] = target: T2, Protein-glutamine gamma-glutamyltransferase (Homo sapiens) (UniProt P21980); experiment: Inhibition of wild type human TG2 at 15 uM in presence of 5 mM Ca2+
T2 sequence (whole entry): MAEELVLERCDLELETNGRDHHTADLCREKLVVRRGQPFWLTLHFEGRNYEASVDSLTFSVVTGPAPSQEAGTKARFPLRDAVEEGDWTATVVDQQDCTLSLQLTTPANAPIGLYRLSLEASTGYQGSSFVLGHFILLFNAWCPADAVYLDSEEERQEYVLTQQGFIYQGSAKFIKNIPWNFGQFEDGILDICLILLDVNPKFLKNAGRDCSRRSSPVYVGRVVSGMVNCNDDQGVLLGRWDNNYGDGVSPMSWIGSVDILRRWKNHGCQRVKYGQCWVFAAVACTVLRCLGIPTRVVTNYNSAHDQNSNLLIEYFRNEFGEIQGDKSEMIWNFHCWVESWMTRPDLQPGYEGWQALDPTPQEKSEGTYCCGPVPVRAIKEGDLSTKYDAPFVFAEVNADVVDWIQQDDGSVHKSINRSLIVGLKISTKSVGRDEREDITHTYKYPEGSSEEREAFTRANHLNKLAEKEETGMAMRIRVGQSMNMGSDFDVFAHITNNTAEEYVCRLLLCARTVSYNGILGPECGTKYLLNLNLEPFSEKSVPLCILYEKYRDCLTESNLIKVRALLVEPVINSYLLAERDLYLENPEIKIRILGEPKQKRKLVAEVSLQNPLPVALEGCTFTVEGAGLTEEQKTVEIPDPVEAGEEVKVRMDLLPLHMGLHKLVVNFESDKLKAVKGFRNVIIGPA
Summary of the method: (§1)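 GDH-coupled deamidation with wild-type or truncated (1-466) TG2 at 0.5 μM enzyme and 5 mM Ca2+. Activity normalized to each protein's own maximum.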

[8] = tested on: Protein-glutamine gamma-glutamyltransferase (Homo sapiens), P21980 [UNDEFINED MUTATION]; experiment: Inhibition of human TG2 E447Q/E451Q/E452Q/E454Q mutant deamidation activity using Cbz-Gln-Gly as substrate preincubated for 30 mins followed by substrate addition by GDH-coupled assay in presence of 5 mM Ca2+
[9] = tested on: Protein-glutamine gamma-glutamyltransferase (Homo sapiens), P21980 [UNDEFINED MUTATION]; experiment: Activation of recombinant human TG2 V224 mutant transamidating activity assessed as 5-BP incorporation into immobilized N-N-dimethylcasein at 15 uM preincubated for 30 mins followed by 5-BP addition measured after 1 hr by streptavidin-based microtiter plate assay in presence of 0.6 mM Ca2+/100 uM GMP-PNP
Summary of the method: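 Transamidation microtiter assay: 5-BP incorporated into immobilized N,N-dimethylcasein by V224 TG2 at 0.6 mM Ca2+ plus 100 μM GMP-PNP, with incorporated biotin quantified with streptavidin.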

[10] = target: T2, Protein-glutamine gamma-glutamyltransferase (Homo sapiens); experiment: Inhibition of wild type human TG2 deamidation activity using Cbz-Gln-Gly as substrate preincubated for 30 mins followed by substrate addition by GDH-coupled assay in presence of 5 mM Ca2+; summary of the method: as §1
[11] = tested on: Protein-glutamine gamma-glutamyltransferase (Homo sapiens), P21980 [UNDEFINED MUTATION]; experiment: Inhibition of human TG2 E396Q/N398S/D400N mutant deamidation activity using Cbz-Gln-Gly as substrate preincubated for 30 mins followed by substrate addition by GDH-coupled assay in presence of 5 mM Ca2+
[12] = tested on: Protein-glutamine gamma-glutamyltransferase (Homo sapiens), P21980 [UNDEFINED MUTATION]; experiment: Effect on closed state of recombinant human TG2 V224 mutant at 100 uM after 1 hr by native PAGE analysis
[13] = target: T2, Protein-glutamine gamma-glutamyltransferase (Homo sapiens); experiment: Activation of extracellular TG2 transamidating activity in human WI38 cells assessed as incorporation of 5-BP into fibronectin at 10 uM preincubated for 30 mins followed by 5-BP addition measured after 3 hrs by DAPI staining-based confocal fluorescence microscopic analysis; format: cell-based; details: WI-38
Summary of the method: (§2)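 WI-38 fibroblasts grown to confluence, pre-incubated 30 min with vehicle (1% DMSO) or compound, then incubated with 200 μM 5-(biotinamido)-pentylamine for 3 h. Cells fixed and stained to image 5-BP incorporation into extracellular matrix proteins as a measure of TG2 transamidation. Five images sampled per well.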

[14] = tested on: T3, Protein-glutamine gamma-glutamyltransferase (Homo sapiens), P21980 [R580A]; experiment: Inhibition of recombinant human TG2 R580A mutant deamidation activity using Cbz-Gln-Gly as substrate at 10 uM preincubated for 30 mins followed by substrate addition by GDH-coupled assay in presence of 3 mM Ca2+
T3 sequence (whole entry): T2 sequence (whole entry) with R580A
Summary of the method: (§3)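 GDH-coupled deamidation assay comparing wild-type and R580A TG2 at 0.5 μM enzyme and 3 mM Ca2+, with and without GMP-PNP.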

[15] = tested on: Protein-glutamine gamma-glutamyltransferase (Homo sapiens), P21980 [UNDEFINED MUTATION]; experiment: Effect on open state of recombinant human TG2 V224 mutant at 100 uM after 1 hr by native PAGE analysis
[16] = tested on: T3, Protein-glutamine gamma-glutamyltransferase (Homo sapiens), P21980 [R580A]; experiment: Activation of recombinant human TG2 R580A mutant deamidation activity using Cbz-Gln-Gly as substrate at 10 uM preincubated for 30 mins followed by substrate addition by GDH-coupled assay in presence of 3 mM Ca2+/500 uM GMP-PNP; summary of the method: as §3
[17] = tested on: Protein-glutamine gamma-glutamyltransferase (Homo sapiens), P21980 [UNDEFINED MUTATION]; experiment: Activation of recombinant human TG2 V224 mutant deamidation activity using Cbz-Gln-Gly as substrate preincubated for 30 mins followed by substrate addition by GDH-coupled assay in presence of 0.5 to 0.7 mM Ca2+
[18] = target: T2, Protein-glutamine gamma-glutamyltransferase (Homo sapiens); experiment: Activation of extracellular TG2 transamidating activity in human WI38 cells assessed as incorporation of 5-BP into fibronectin at 1 uM preincubated for 30 mins followed by 5-BP addition measured after 3 hrs by DAPI staining-based confocal fluorescence microscopic analysis; format: cell-based; details: WI-38; summary of the method: as §2
[19] = target: T2, Protein-glutamine gamma-glutamyltransferase (Homo sapiens); experiment: Inhibition of human TG2 truncated (1 to 466 amino acid residues) mutant at 15 uM in presence of 5 mM Ca2+; summary of the method: as §1

O=C1Nc2ccccc2/C1=C\C(=O)c1cccnc1
Ki [1]: 86 µM

Nc1nc2c(ncn2[C@@H]2O[C@H](COP(=O)(O)OP(=O)(O)NP(=O)(O)O)[C@@H](O)[C@H]2O)c(=O)[nH]1 [PHOSPHOAMINOPHOSPHONIC ACID GUANYLATE ESTER]
Activity [2]: inactive
Activity [3]: inactive
Ki [4]: 27 µM

O=C(/C=C1/C(=O)N(c2ccccc2)c2cccc(Cl)c21)c1cccnc1
Activity [5]: Active
Ki [1]: 9.1 µM

COc1ccccc1C(=O)/C=C1/C(=O)Nc2cccc(Cl)c21
Activity [6]: Active
inhibition [7]: Active
inhibition [8]: inactive
Activity [9]: Active
inhibition [10]: Active
inhibition [11]: Active
Activity [12]: inactive
Ki [1]: 3.3 µM
Activity [13]: inactive
inhibition [14]: Active
Activity [15]: inactive
Activity [16]: Active
Activity [17]: Active
Activity [18]: Active
inhibition [19]: Active

O=C1Nc2cccc(Cl)c2/C1=C\C(=O)c1ccc(Cl)cc1
Ki [1]: 47 µM
Activity [13]: inactive
Activity [18]: Active
